# Assay outcomes deposited in PubChem by Broad Institute.
# Shown are actives, neighbours in structure and some others; about 2% of the full set was active somewhere.
# S100A4 MyoIIA: S100A4-myosin IIA interaction inhibition. P26447. S100A4/TAMRA-MyoIIA peptide fluorescence polarization. inhibition, % at 10.7 µM. hit rate 0.14% among 360,000. AID 652163;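 active = mean inhibition of at least 70% across replicates, with every replicate also reaching that level; inconclusive = mean inhibition reaches 70% but some replicates fall short; inactive = mean inhibition below 70%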
# Target sequence (P26447 whole entry, looked up): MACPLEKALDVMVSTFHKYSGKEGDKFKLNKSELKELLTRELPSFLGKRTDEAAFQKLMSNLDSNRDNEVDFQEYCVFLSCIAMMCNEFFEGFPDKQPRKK
#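 Test system: S100A4 monomer protein. Medium: HEPES buffer with Ca2+, pH 7.2. Reagent: fluorescent myosin IIA peptide, 5 nM. Compound dosing: single-point compound testing. Timing: 5 min between mix addition and reading. Benchmarks: DMSO neutral and TFP positive wells.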
# Xi reactivation: X-chromosome reactivation activator; XiGFP mouse fibroblasts, % GFP-positive cells imaging, 3 d; cells co-treated with 5-aza-dC sensitizer; scaled so ellipticine positive control = 100%; activation, % at 7.58 µM; hit rate 0.055% among 360,000; AID 743238;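 active = mean normalized replicate activation at least 10% and every replicate at or above 10%; inconclusive = only one of the two criteria met; inactive = mean below 10% and not all replicates reach 10%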;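 note: 0% = median of on-plate neutral control wells and 100% = ellipticine 6 µM median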
#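 Schedule: 3 d treatment, 15 min room-temperature fixation; system: 68-5-11 XiGFP fibroblast line; buffer or medium: DMEM plus 5-aza-dC sensitizer; control set: ellipticine 6 µM positive control; compound: one concentration, pinned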
# DENV2 CPE rescue: DENV2-induced cell death inhibition; DENV2-infected cells, cytopathic effect rescue, plate reader; CPE inhibition, % at 9.99 µM; hit rate 1.7% among 350,000; AID 651640; in the data active = CPE inhibition above about 20%, passing the limit was not always enough; inconclusive = no clear call, values can overlap the other calls; tested in BHK-21 cells;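 note: 0% = median of neutral control wells and 100% = median of positive control wells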
# E-selectin induc: E-selectin induction on HUVECs. hit rate 0.37% among 260,000. activation, % at 7.58 µM. HUVEC E-selectin immunofluorescence imaging; normalized: neutral wells 0, TNF-alpha wells 100;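 active = mean E-selectin-positive cell signal at least 10% of the positive control, reached in at least 60% of replicates, without over 20% cell loss; inconclusive = no rule given, readout overlaps actives, possibly toxicity-flagged; inactive = the rest, including those meeting only one limit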
#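 Test system: HUVEC; input: 3,000 HUVEC/well; measured by: immunofluorescence imaging; read-out: % PE-positive cells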
# The depositor's hits bear a star; ? = inconclusive; · = no result shown; ! = not confirmed by another sample.
SMILES,S100A4 MyoIIA,Xi reactivation,DENV2 CPE rescue,E-selectin induc
O=C(Cc1cccnc1)N[C@@H]1CC[C@H](CCn2cc(-c3ccccc3F)nn2)O[C@@H]1CO,-4,0,45*,-2
C[C@@H]1CN([C@@H](C)CO)C(=O)c2cccc(NS(=O)(=O)c3cn(C)cn3)c2O[C@H]1CN(C)S(=O)(=O)c1cn(C)cn1,3,0,-8,0
Cc1[nH]oc(=O)c1N=Nc1ccccc1,·,0,·,·
Cc1noc(C)c1S(=O)(=O)Nc1ccc2c(c1)C(=O)N([C@@H](C)CO)C[C@H](C)[C@H](CN(C)Cc1ccc3c(c1)OCO3)OCCCC[C@H](C)O2,26,0,46*,0
CC(C)(C)S(=O)N1Cc2cc(C(=O)Nc3ccc(-c4ccccc4)cc3)nc(-c3cccc(-c4cccc(F)c4)c3)c2[C@@H]1CCO (stereo partly drawn),-51,0,?,29*
COc1ccc(C(=O)Nc2ccc3[nH]ccc3c2)cc1,0,0,12,34*
CC(NC(=O)c1cc(F)c(F)cc1Cl)c1ccncc1 (stereo not drawn),1,0,3,0
COc1ccc([C@@H]2[C@@H](C)N(c3ccccc3)c3ccccc3C(=O)N2Cc2ccccc2)cc1,-2,0,86*,0
Cc1ccc(S(=O)(=O)NC(C)(C)CSc2ncccn2)cc1,-16,0,-3,-1
Cc1ccc(S(=O)(=O)N(CC(=O)Nc2ccc(C)c(Cl)c2)C(=O)N2CCN(C)CC2)cc1,1,0,-10,0
C[C@@H]1CCCCO[C@H](CN(C)C(=O)Nc2ccc(C(F)(F)F)cc2)[C@H](C)CN([C@@H](C)CO)C(=O)c2cc(NC(=O)Nc3ccc(C(F)(F)F)cc3)ccc2O1,·,0,30*,0
C[C@H](CO)N1C[C@H](C)[C@H](CN(C)C(=O)Nc2cccc3ccccc23)OCCCC[C@H](C)Oc2ccc(NS(=O)(=O)c3cn(C)cn3)cc2C1=O,·,-1,103*,0
COCC#Cc1ccc([C@@H]2[C@@H](CO)N3CCCCN(Cc4cccnc4)C[C@H]23)cc1,·,0,·,0
C[C@@H]1CN([C@@H](C)CO)C(=O)c2c(c3ccccc3n2C)-c2ccccc2CO[C@H]1CN(C)C(=O)Nc1cccc(Cl)c1Cl,4,0,40*,0
COc1cc(OC)cc(C(=O)NNC(=O)CCC(=O)c2cc(C)sc2C)c1,-2,0,73*,5
Cc1ccc(C)c(NC(=O)CN2C(=O)C3CC=CCC3C2=O)c1 (stereo not drawn),-4,0,45*,0
CCCN[C@@H]1C(=O)N2C(C(=O)OCCC)=C(C)CS[C@H]12,0,0,72*,·
COc1ccc(NC(=O)N(C)C[C@H]2OCCCC[C@H](C)Oc3ccc(NS(=O)(=O)c4cn(C)cn4)cc3C(=O)N([C@H](C)CO)C[C@@H]2C)cc1,3,0,25*!,0
Cn1nnc(NC(=S)NC(=O)c2cc3ccccc3o2)n1,2,0,4,4
Nc1nnc(SC2CCCC2)s1,3,1,-6,0
C[C@@H]1CN([C@H](C)CO)C(=O)c2cc(N(C)C)ccc2O[C@H]1CN(C)S(=O)(=O)c1cn(C)cn1,-5,0,9,63*
CCCC(=O)N1CC2(CCN(C(=O)C3CCC3)CC2)c2c(n(C)c3cc(OC)ccc23)[C@@H]1CO,·,0,22*,0
COc1ccc(NC(=O)Nc2ccc3c(c2)C(=O)N([C@H](C)CO)C[C@H](C)[C@H](CN(C)C(=O)NC2CCCCC2)O3)cc1,4,2,-1,0
CCCNC(=S)N1CCC(Cc2ccccc2)CC1,1,0,3,0
C[C@H](CO)N1C[C@H](C)[C@@H](CN(C)Cc2ccccc2)Oc2c(NS(=O)(=O)c3cn(C)cn3)cccc2C1=O,-2,0,30*!,0
SMILES,S100A4 MyoIIA,Xi reactivation,DENV2 CPE rescue,E-selectin induc
Cc1ccc(S(=O)(=O)Nc2ccc3c(c2)C(=O)N([C@@H](C)CO)C[C@@H](C)[C@H](CN(C)S(=O)(=O)c2cn(C)cn2)OCCCC[C@@H](C)O3)cc1,-5,0,21*,0
CC1CCN(C(=O)c2[nH]cnc2C(=O)N[C@@H](CCCCNC(=O)OC(C)(C)C)C(=O)OC(C)(C)C)CC1,-2,0,-11,0
CC(=O)Nc1ccc(NC(=O)c2cc(S(=O)(=O)N3CCCCC3)ccc2N2CCOCC2)cc1,-3,0,0,·
C/C=C/c1ccc([C@@H]2[C@H](CO)N(Cc3cncnc3)C23CN(C(=O)CC2CC2)C3)cc1,5,0,11,0
C[C@@H]1CN([C@H](C)CO)C(=O)c2cc(NS(=O)(=O)c3cccs3)ccc2O[C@H]1CN(C)S(C)(=O)=O,-22,0,-3,33*
COc1ccc(NC(=O)c2cc(-c3cccs3)on2)c(OC)c1,-6,0,4,60*
O=C1C=C(c2ccc3[nH]ccc3c2)C[C@@H](c2ccc(Cl)cc2)C1,0,0,0,0
COc1ccc(S(=O)(=O)N(C)C[C@H]2Oc3ccc(NC(=O)C4CCCCC4)cc3CC(=O)N([C@H](C)CO)C[C@H]2C)cc1,3,0,22*,5
Cc1noc(C)c1S(=O)(=O)Nc1ccc2c(c1)C(=O)N([C@H](C)CO)C[C@H](C)[C@H](CN(C)Cc1ccc3c(c1)OCO3)OCCCC[C@@H](C)O2,5,-1,0,0
C[C@H]1CN([C@@H](C)CO)C(=O)c2cc(C#Cc3ccccn3)cnc2O[C@@H]1CN(C)Cc1cncnc1,-37,0,?,1
O=C(C1CCOCC1)N1CC[C@@H]2[C@H](CO)Nc3ccc(-c4cccc(F)c4)cc3[C@@H]21,10,0,?,0
CN1CCN(C(=S)Nc2ccc(Cl)c(Cl)c2)CC1,-1,0,78*,·
COc1ccc(S(=O)(=O)Nc2ccc3c(c2)C(=O)N([C@@H](C)CO)C[C@@H](C)[C@@H](CN(C)Cc2ccc(Cl)c(Cl)c2)O3)cc1,5,0,-8,42*
COc1ccc(-c2oc3ccccc3c2C#Cc2cncn2C)cc1,1,0,70*,0
Cc1ccc(NC(=O)CN(C)C(=O)c2ccc(COc3ccccc3)cc2)cc1,-1,0,?,·
Cc1noc(C)c1NC(=O)N[C@@H]1CC[C@H](CCNC(=O)C2CCOCC2)O[C@@H]1CO,98*,0,-4,1
C[C@H](CO)N1C[C@H](C)[C@@H](CN(C)C(=O)Nc2ccc3c(c2)OCO3)Oc2ccc(NC(=O)CCCCCC(=O)Nc3ccccc3N)cc2CC1=O,8,0,13,-14
C[C@@H]1CN([C@@H](C)CO)C(=O)CCCn2nncc2CO[C@@H]1CN(C)Cc1ccc2c(c1)OCCO2,-5,0,2,0
COCC#Cc1cnc2c(c1)C(=O)N([C@H](C)CO)C[C@H](C)[C@@H](CN(C)C(=O)c1cnccn1)O2,4,0,-9,·
CCOc1ccc(-c2csc(N)c2C(=O)OC)cc1,-30,·,·,·
COC(CNC(=O)c1ccc2c(=O)n(Cc3ccc(Cl)cc3)c(=S)[nH]c2c1)OC,-5,0,-3,4
CCC(=O)Nc1ccc2c(c1)C(=O)N(C)C[C@H](OC)[C@@H](C)CN(Cc1cccnc1)[C@@H](C)CO2,3,0,2,0
